Experimental data of several laboratories.
Target: Mu-type opioid receptor (Oprm1, Rattus norvegicus, UniProt P33535)

Compound	observed	method	notes	Ki
Cc1cc(O)cc(C)c1C[C@H](N)C(=O)N[C@H](C)C(=O)NCC(=O)N[C@@H](Cc1ccc(Cl)cc1)C(=O)N(C)CCC[C@@]1(c2ccc(F)cc2)OCc2cc(C#N)ccc21	cell-free assay			12 nM
Cc1cc(O)cc(C)c1C[C@H](N)C(=O)N1CCc2ccc(Cc3cccc(N)c3)cc2C1	ligand displacement	radioligand	cell membranes	9.7 nM
CCc1cccc(C)c1C[C@H](NC(=O)[C@@H](CCCNC(=N)N)NC(=O)[C@@H](N)Cc1c(C)cc(O)cc1C)C(=O)N[C@@H](CCCCN)C(N)=O	ligand displacement	radioligand	cell membranes	0.0958 nM
C[C@@H](NC(=O)[C@@H](N)Cc1ccc(O)cc1)C(=O)NCC(=O)N[C@@H](Cc1ccccc1)C(=O)N(C)CCC[C@@]1(c2ccc(F)cc2)OCc2cc(C#N)ccc21	cell-free assay			88 nM
Cc1cccc(C)c1C[C@H](NC(=O)[C@@H](CCCNC(=N)N)NC(=O)[C@@H](N)Cc1c(C)cc(O)cc1C)C(=O)N[C@@H](CCCCN)C(N)=O	ligand displacement	radioligand	cell membranes	0.00935 nM
Cc1cc(O)cc(C)c1C[C@H](C)C(=O)N[C@@H]1C/C=C/CC[C@@H](C(N)=O)NC(=O)[C@H](Cc2ccccc2)NC(=O)[C@H](Cc2ccccc2)NC1=O	ligand displacement	radioligand	cell membranes	323 nM
C[C@@H](NC(=O)C[C@@H](N)Cc1ccc(O)cc1)C(=O)NCC(=O)N[C@@H](Cc1ccccc1)C(=O)NNC(=O)[C@H](Cc1ccccc1)NC(=O)CNC(=O)[C@@H](C)NC(=O)C[C@@H](N)Cc1ccc(O)cc1	ligand displacement	radioligand		62 nM
Cc1ccccc1Cc1ccc2c(c1)CN(C(=O)[C@@H](N)Cc1c(C)cc(O)cc1C)CC2	ligand displacement	radioligand	cell membranes	2.5 nM
Oc1cccc([C@@]23CCC[C@@H]([C@@H]2O)N(CC=Cc2ccccc2)CC3)c1	ligand displacement	radioligand		25 nM
Cc1cccc(Cc2ccc3c(c2)CN(C(=O)[C@@H](N)Cc2c(C)cc(O)cc2C)CC3)c1	ligand displacement	radioligand	cell membranes	3.1 nM
Cc1cc(O)cc(C)c1C[C@H](C)C(=O)N[C@@H]1CCCCC[C@@H](C(N)=O)NC(=O)[C@H](Cc2ccccc2)NC(=O)[C@H](Cc2ccccc2)NC1=O	ligand displacement	radioligand	cell membranes	18.3 nM
CCCC[C@@H](NC(=O)[C@@H](N)Cc1c(C)cc(O)cc1C)C(=O)NCC(=O)N[C@@H](Cc1ccc(F)cc1)C(=O)N(C)CCC[C@@]1(c2ccc(F)cc2)OCc2cc(C#N)ccc21	cell-free assay			1 nM
Cc1cc(O)cc(C)c1C[C@H](N)C(=O)N1CCc2ccc(Cc3ccc(N)cc3)cc2C1	ligand displacement	radioligand	cell membranes	47 nM
N=C(N)NCCC[C@@H]1NC(=O)[C@H](Cc2ccc(O)cc2)NC(=O)[C@@H](CCCCN)NC(=O)[C@@H](Cc2ccccc2)NC1=O	ligand displacement	radioligand	cell membranes	171 nM
